# Source: article PMC3201796 (Cell host & microbe, 2011)
# Structures can show the parent of a compound that is named as a salt. Where two headings read alike, the source gives them in different places.
# Legend:
# HIV-1 RT = HIV-1 RT (Human immunodeficiency virus type 1 group M subtype B, UniProt P03366); assay: HIV-1 reverse transcriptase assay; assay type: biochemical; conditions: competing dATP (3.2 μM); activated calf thymus DNA
# Summary of the method: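 Reaction mix: Tris-HCl pH 7.5, DTT, MgCl2, BSA, activated calf thymus DNA, unlabelled dCTP, dTTP and dGTP, and [3H]dATP (3.2 µM) with diphosphate test compound at various concentrations. Started with recombinant HIV-1 RT and run 30 min at 37 °C. Stopped with ice-cold 5% TCA/pyrophosphate; acid-insoluble DNA caught on glass-fibre filters and counted by liquid scintillation.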
# HSV-1 DNA polymerase = HSV-1 DNA polymerase (Human herpesvirus 1, UniProt P04293); assay: HSV-1 DNA polymerase assay; assay type: biochemical
# Summary of the method: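 Recombinant HSV-1 DNA polymerase; 40 µl reactions with a Tris.HCl pH 7.5/DTT/MgCl₂ premix, BSA and activated calf thymus DNA. One radiolabelled dNTP was the competing substrate: [³H]dATP (3.2 µM), [³H]dGTP (2.8 µM), [³H]dTTP (1 µM) or [³H]dCTP (2.5 µM); unlabelled others present. Tenofovir-diphosphate added from 200, 20, 2, 0.2 µM solutions. 60 min at 37°C; stopped with ice-cold TCA/pyrophosphate; acid-insoluble DNA collected on glass-fibre filters.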
# PHKs = assay: Cytotoxicity by cell morphology; assay type: cell-based, human; conditions: non-infected
# Summary of the method: (§1)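 Run in non-infected cultures in parallel with the antiviral assay. Cells exposed to test compound and examined microscopically at day 3. MCC is the lowest concentration giving a detectable change in cell morphology.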
# Cytostatic activity [1] = assay type: cell-based; conditions: human, PHKs, non-infected
# HIV-1 = conditions: lymphoid and cervico-vaginal tissues; ref Lisco et al., 2008; cited from earlier work
# Cytostatic activity [2] = assay type: cell-based; conditions: human, HEL cells, non-infected
# HEL cells = assay: Cytotoxicity by cell morphology; assay type: cell-based, human; conditions: HEL, non-infected, cell morphology
# Summary of the method: as §1
# HSV-2 [3] = assay type: cell-based; conditions: day 6, M/M
# HSV-2 [4] = assay: HSV-2 cytopathicity in primary monocyte/macrophage cultures; assay type: cell-based; conditions: for Cytopathicity (CPE) (%): day 6, M/M
# HSV-2 [5] = assay type: cell-based; conditions: M/M
# HSV-2 [6] = assay: HSV-2-infected athymic nude mice; assay type: in vivo; conditions: 1% gel, topical
# Summary of the method: (§2)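 Female NMRI athymic nude or hairless mice (~20 g, ~4 weeks; groups of five) scarified over ~1 cm² lumbosacral area with HSV-1 KOS (5×10^3 PFU) or HSV-2 G (5×10^2). Test compound 1% in 100% DMSO or CAPRISA 004-type gel, topical twice daily for 5 days from 1-2 h post-infection; same vehicle without drug as placebo. Lesions and mortality recorded over one month; Kaplan-Meier survival, log-rank test.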
# HSV-1 = assay: HSV-1-infected athymic nude mice; assay type: in vivo; conditions: 1% gel, topical
# Summary of the method: as §2
# HSV-2G, HSV-2MS = assay: Human tonsillar tissue ex vivo infected with HSV-2; assay type: cell-based; conditions: data not shown
# HSV-2 [7] = conditions: daily oral, co-formulation with FTC; ref Lama et al., 18th CROI 2011, # 1002; cited from earlier work
# Chain of HSV-1 DNA polymerase (P04293 whole entry): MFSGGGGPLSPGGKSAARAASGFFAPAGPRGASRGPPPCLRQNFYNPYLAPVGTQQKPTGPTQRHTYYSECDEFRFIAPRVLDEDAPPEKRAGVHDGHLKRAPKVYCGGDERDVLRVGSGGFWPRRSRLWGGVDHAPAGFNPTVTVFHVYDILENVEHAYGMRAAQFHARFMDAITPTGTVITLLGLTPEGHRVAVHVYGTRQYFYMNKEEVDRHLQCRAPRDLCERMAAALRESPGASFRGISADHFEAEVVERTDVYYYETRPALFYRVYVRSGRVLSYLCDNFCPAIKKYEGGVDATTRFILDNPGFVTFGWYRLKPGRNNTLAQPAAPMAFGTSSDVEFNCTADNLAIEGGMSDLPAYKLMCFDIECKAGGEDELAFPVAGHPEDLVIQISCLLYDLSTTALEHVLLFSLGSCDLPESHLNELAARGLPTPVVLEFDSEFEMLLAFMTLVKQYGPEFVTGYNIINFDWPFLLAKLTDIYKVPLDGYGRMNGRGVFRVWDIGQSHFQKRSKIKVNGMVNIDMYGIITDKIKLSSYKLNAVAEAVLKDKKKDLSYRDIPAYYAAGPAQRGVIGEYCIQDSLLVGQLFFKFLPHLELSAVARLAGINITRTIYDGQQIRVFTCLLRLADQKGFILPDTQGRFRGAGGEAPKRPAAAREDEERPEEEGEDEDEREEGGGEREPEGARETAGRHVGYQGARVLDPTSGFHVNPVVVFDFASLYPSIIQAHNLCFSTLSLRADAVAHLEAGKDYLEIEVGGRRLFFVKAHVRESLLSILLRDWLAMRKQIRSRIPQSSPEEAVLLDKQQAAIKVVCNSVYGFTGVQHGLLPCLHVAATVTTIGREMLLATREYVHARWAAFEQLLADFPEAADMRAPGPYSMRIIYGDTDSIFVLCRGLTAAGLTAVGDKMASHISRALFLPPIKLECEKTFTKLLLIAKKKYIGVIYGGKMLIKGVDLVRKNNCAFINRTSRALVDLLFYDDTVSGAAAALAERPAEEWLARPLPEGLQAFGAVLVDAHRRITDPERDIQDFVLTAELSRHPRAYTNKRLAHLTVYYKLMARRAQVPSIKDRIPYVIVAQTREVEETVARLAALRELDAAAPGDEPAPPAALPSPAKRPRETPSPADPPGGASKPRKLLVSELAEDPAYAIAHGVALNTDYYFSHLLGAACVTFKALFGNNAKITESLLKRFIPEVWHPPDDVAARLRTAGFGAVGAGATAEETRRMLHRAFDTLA
smiles,measurement,setting,value
"CC(Cn1cnc2c(N)ncnc21)OCP(=O)(O)OP(=O)(O)OP(=O)(O)O (stereo in doubt) [Tenofovir-diphosphate, Tenofovir diphosphate]",IC50 HIV-1 RT,HIV-1 RT,1.3 mg/L
same,IC50 herpesvirus DNA polymerase,HSV-1 DNA polymerase; competing dATP (3.2 μM),0.38 ± 0.03 mg/L
same,IC50 herpesvirus DNA polymerase,HSV-1 DNA polymerase; competing dCTP (2.5 μM),25 ± 1.8 mg/L
same,IC50 herpesvirus DNA polymerase,HSV-1 DNA polymerase; competing dGTP (2.8 μM),7.1 ± 5 mg/L
same,IC50 herpesvirus DNA polymerase,HSV-1 DNA polymerase; competing dTTP (1 μM),8.5 ± 3.8 mg/L
"Nc1nc2c(ncn2COCCO)c(=O)[nH]1 [Acyclovir, 9-(2-hydroxyethoxy-methyl)guanine]",Cell toxicity MCC (minimum cytotoxic concentration),PHKs,>50 µg/mL
same,CC50 at 3 days,Cytostatic activity [1],132 mg/L
same,inhibition of HIV-1 in herpesvirus-coinfected tissues,HIV-1,efficiently inhibits HIV-1
same,CC50 at 3 days,Cytostatic activity [2],166 ± 17 mg/L
same,Cell toxicity MCC (minimum cytotoxic concentration),HEL cells,>100 µg/mL
"Nc1ncnc2c1ncn2CCOCP(=O)(O)O [Adefovir, 9-[2-(phosphonylmethoxyethyl)adenine]]",Cell toxicity MCC (minimum cytotoxic concentration),PHKs,>50 µg/mL
same,Virus production (PFU/ml),HSV-2 [3]; 0.2 μg/ml,9.9×10^3 PFU/ml
same,Virus production (PFU/ml),HSV-2 [3]; 1 μg/ml,2.5×10^2 PFU/ml
same,Virus production (PFU/ml),HSV-2 [3]; 5 μg/ml,No virus
same,Virus production (PFU/ml),HSV-2 [3]; 20 μg/ml,No virus
same,Virus production (PFU/ml),HSV-2 [3]; 100 μg/ml,No virus
same,Virus production (PFU/ml),HSV-2 [3]; 500 μg/ml,No virus
same,Cytopathicity (CPE) (%),HSV-2 [4]; 0.2 μg/ml,5%
same,Cytopathicity (CPE) (%),HSV-2 [4]; 1 μg/ml,None
same,CPE suppression in M/M,HSV-2 [4]; 5 μg/ml,full CPE suppression
same,Cytopathicity (CPE) (%),HSV-2 [4]; 5 μg/ml,None
same,Cytopathicity (CPE) (%),HSV-2 [4]; 20 μg/ml,None
same,Cytopathicity (CPE) (%),HSV-2 [4]; 100 μg/ml,None
same,Cytopathicity (CPE) (%),HSV-2 [4]; 500 μg/ml,None
same,CC50 at 3 days,Cytostatic activity [1],17 ± 6 mg/L
same,Virus production (TCID50/ml),"HSV-2 [5]; 0.04 μg/ml, day 6",1×10^5 TCID50/ml
same,Virus production (TCID50/ml),"HSV-2 [5]; 0.2 μg/ml, day 6",6×10^4 TCID50/ml
same,Virus production (TCID50/ml),"HSV-2 [5]; 1 μg/ml, day 6",8×10^2 TCID50/ml
same,Virus production (TCID50/ml),"HSV-2 [5]; 5 μg/ml, day 6",No virus
same,Virus production (TCID50/ml),"HSV-2 [5]; 20 μg/ml, day 6",No virus
same,Virus production (TCID50/ml),"HSV-2 [5]; 100 μg/ml, day 6",No virus
same,Virus production (TCID50/ml),"HSV-2 [5]; 500 μg/ml, day 6 post infection",No virus
same,CC50 at 3 days,Cytostatic activity [2],100 ± 57 mg/L
same,performance in 1% gel-treated mice compared with tenofovir,HSV-2 [6],virtually not superior to tenofovir against HSV-2
same,"performance in 1% gel-treated mice, HSV-1 vs HSV-2",HSV-1,performed markedly better against HSV-1 than HSV-2
same,Cell toxicity MCC (minimum cytotoxic concentration),HEL cells,>100 µg/mL
"Nc1ccn(C[C@@H](CO)OCP(=O)(O)O)c(=O)n1 [Cidofovir, (S)-1-(3-hydroxy-2-phosphonylmethoxypropyl)cytosine]",Cell toxicity MCC (minimum cytotoxic concentration),PHKs,>50 µg/mL
same,CC50 at 3 days,Cytostatic activity [1],34 ± 20 mg/L
same,CC50 at 3 days,Cytostatic activity [2],82 ± 57 mg/L
same,Cell toxicity MCC (minimum cytotoxic concentration),HEL cells,>100 µg/mL
Nc1ccn([C@@H]2CS[C@H](CO)O2)c(=O)n1 [lamivudine],effect on HSV-2G replication,"HSV-2G, HSV-2MS",no effect
"CC(C)OC(=O)OCOP(=O)(CO[C@H](C)Cn1cnc2c(N)ncnc21)OCOC(=O)OC(C)C [tenofovir DF, tenofovir disoproxil fumarate]",effect on HSV-2 acquisition,HSV-2 [7],did not reduce HSV-2 acquisition
